What was measured:
[1] = Solubility of the compound in Tris buffer; format: physicochemical
Outline: (§1)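 Solubility was assessed while setting up thermal denaturation experiments with salmon sperm DNA (68% A–T base-pair content). Each buffer (phosphate, MES, Tris) was tried alone and also mixed with DMSO or ethanol.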

[2] = Solubility of the compound in MES buffer; format: physicochemical; outline: as §1
[3] = Solubility of the compound in phosphate buffer; format: physicochemical; outline: as §1
[4] = target: T1, Methylated-DNA--protein-cysteine methyltransferase (Homo sapiens, UniProt P16455); experiment: Inactivation of human O-6-methylguanine-DNA methyltransferase assessed as [3H]methylated protein formation by liquid scintillation counting in presence of [3H]methylated calf thymus DNA
T1 sequence (P16455 whole entry): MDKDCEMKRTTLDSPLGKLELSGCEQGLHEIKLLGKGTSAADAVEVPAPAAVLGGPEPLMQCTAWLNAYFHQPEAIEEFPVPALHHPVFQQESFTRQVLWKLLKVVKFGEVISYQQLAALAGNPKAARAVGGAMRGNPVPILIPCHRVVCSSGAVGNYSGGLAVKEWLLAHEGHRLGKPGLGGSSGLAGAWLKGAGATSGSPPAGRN

Row | solubility [1] | solubility [2] | solubility [3] | IC50 [4] | SMILES
1 | Insoluble | Insoluble | Insoluble |  | Nc1ccc(Cc2ccc(Nc3nc(N)nc(OCc4cc(Br)cs4)c3[N+](=O)[O-])cc2)cc1
2 | Insoluble | Insoluble | Insoluble |  | Nc1ccc(Nc2ccc(Nc3nc(N)nc(OCc4cc(Br)cs4)c3[N+](=O)[O-])cc2)cc1
3 | Insoluble | Insoluble | Insoluble |  | Nc1ccc(Oc2ccc(Nc3nc(N)nc(OCc4cc(Br)cs4)c3[N+](=O)[O-])cc2)cc1
4 | Insoluble | Insoluble | Insoluble |  | Nc1ccc(C(=O)c2ccc(Nc3nc(N)nc(OCc4cc(Br)cs4)c3[N+](=O)[O-])cc2)cc1
5 | Insoluble | Insoluble | Insoluble |  | Nc1ccc(Cc2ccc(Nc3nc(N)nc(OCc4ccccc4)c3[N+](=O)[O-])cc2)cc1
6 | Insoluble | Insoluble | Insoluble |  | Nc1ccc(Nc2ccc(Nc3nc(N)nc(OCc4ccccc4)c3[N+](=O)[O-])cc2)cc1
7 | Insoluble | Insoluble | Insoluble | > 600 µM | Nc1ccc(Oc2ccc(Nc3nc(N)nc(OCc4ccccc4)c3[N+](=O)[O-])cc2)cc1
8 | Insoluble | Insoluble | Insoluble | > 600 µM | Nc1ccc(C(=O)c2ccc(Nc3nc(N)nc(OCc4ccccc4)c3[N+](=O)[O-])cc2)cc1
9 |  |  |  | 0.003 µM | Nc1nc(OCc2cc(Br)cs2)c2[nH]cnc2n1 [LOMEGUATRIB]

From ChEMBL document CHEMBL1681736, “Towards more specific O6-methylguanine-DNA methyltransferase (MGMT) inactivators” (Bioorg Med Chem, 2011)
